One block for each compound: values may come before it. The source made the active and inactive calls. The calls are words filed in the database; no cut-off is given here.
How the values were obtained:
Plasma [1] = assay: Antiplatelet activity in […] assessed as inhibition of MDA-MB-231-induced platelet aggregation at 0.1 to 10 uM by light transmission aggregometry; format: functional; conditions: Homo sapiens, dose 0.1-10 µM
Homo sapiens = species: Homo sapiens; assay: Selectivity index, ratio of IC50 for inhibition of human coagulation factor alpha-thrombin using Boc-Val-Pro-Arg-AMC as fluorogenic substrate to IC50 for inhibition of human coagulation factor XIIA using Boc-Gln-Gly-Arg-AMC as fluorogenic substrate incubated for 1 hr by fluorometric assay
Plasma [2] = assay: Antiplatelet activity in […] assessed as inhibition of MDA-MB-231-induced platelet aggregation by light transmission aggregometry; format: functional; conditions: Homo sapiens, dose 0.1-10 µM
Plasma [3] = assay: Antiplatelet activity in human platelet-rich plasma assessed as inhibition of TRAP6 induced platelet activation by measuring reduction in ATP release at 1 uM preincubated for 20 mins followed by TRAP6 addition and measured after 10 mins by luciferin-based luminescence assay; format: functional, cell-free; conditions: time 30.0 min
Summary of the method: (§1)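 Platelet activation measured as dense-granule ATP release by firefly luciferase bioluminescence. Compound-treated platelets were activated with MDA-MB-231 cells, thrombin or TRAP-6. TRAP-6-induced signal was set as 100%. Triplicate, mean ± SD.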

Plasma [4] = assay: Antiplatelet activity in human platelet-rich plasma assessed as inhibition of thrombin induced platelet activation by measuring reduction in ATP release preincubated for 20 mins followed by thrombin addition and measured after 10 mins by luciferin-based luminescence assay; format: functional, cell-free; conditions: time 30.0 min; summary of the method: as §1
Plasma [5] = assay: Antiplatelet activity in […] assessed as inhibition of MDA-MB-231-induced platelet aggregation at 100 nM by light transmission aggregometry; format: functional; conditions: Homo sapiens

Ratio IC50 (Homo sapiens): 13
SMILES: Nc1nc(-c2ccccn2)nn1C(=O)c1cccc2ccccc12
inhibition (Plasma [1]): inactive

SMILES: Nc1nc(-c2ccccn2)nn1C(=O)c1ccc2ccccc2c1
inhibition (Plasma [2]): Dose-dependent effect
inhibition (Plasma [3]): inactive
inhibition (Plasma [4]): Dose-dependent effect
inhibition (Plasma [5]): inactive

From ChEMBL document CHEMBL4673255, “Acylated 1H-1,2,4-Triazol-5-amines Targeting Human Coagulation Factor XIIa and Thrombin: Conventional and Microscale Synthesis, Anticoagulant Properties, and Mechanism of Action” (J Med Chem, 2020)
